Assay results collected from several papers.
Compare with care: the assays were run in different laboratories.
KDR: Vascular endothelial growth factor receptor 2 (KDR, Homo sapiens, UniProt P35968)
PIK3CB: Phosphatidylinositol 4,5-bisphosphate 3-kinase catalytic subunit beta isoform (PIK3CB, Homo sapiens, UniProt P42338)
PIK3CA: Phosphatidylinositol 4,5-bisphosphate 3-kinase catalytic subunit alpha isoform (PIK3CA, Homo sapiens, UniProt P42336)

O=[N+]([O-])c1cc(Br)c(O)c(C=NNc2ccc(Br)cc2)c1
IC50 (KDR; enzyme activity; inhibitor; ATP luminescence): 7070 nM

O=C1C(=Nc2ccccc2Br)c2ccccc2N1Cc1ccccc1
IC50 (PIK3CB; enzyme activity; inhibitor; ADP detection): 16.6 nM

CN(C)C(=O)c1cc2cnc(Nc3ccc(-c4cccc5c(=O)cc(N6CCNCC6)oc45)cc3)nc2n1C1CCCC1
IC50 (PIK3CA; enzyme activity; inhibitor; radiometric): > 10000 nM

O=[N+]([O-])c1cc(Br)c(O)c(C=NNc2ccc(C(F)(F)F)cc2)c1
IC50 (KDR; enzyme activity; inhibitor; ATP luminescence): 8950 nM

Cc1cccc(N=C2C(=O)N(Cc3ccccc3)c3ccccc32)c1
IC50 (PIK3CA; enzyme activity; inhibitor; ADP detection): 8.64 nM

O=C(O)CC[C@H](NC(=O)N[C@@H](CCCCNC(=O)[C@H](Cc1ccc2ccccc2c1)NC(=O)[C@H]1CC[C@H](CNC(=O)CN2CCN(CC(=O)O)CCN(CC(=O)O)CCN(CC(=O)O)CC2)CC1)C(=O)O)C(=O)O
IC50 (Glutamate carboxypeptidase 2 (FOLH1, Homo sapiens, UniProt Q04609); ligand displacement in cells; radioligand): 7.8 nM

COc1ccc(-c2cc(=O)c3c(O)cc(O[C@@H]4O[C@H](CO[C@@H]5O[C@@H](C)[C@H](O)[C@@H](O)[C@H]5O)[C@@H](O)[C@H](O)[C@H]4O)cc3o2)cc1O
IC50 (KDR; enzyme activity; inhibitor; TR-FRET): 32700 nM

O=[N+]([O-])c1ccc(O)c(C=NNc2ccc(Cl)cc2)c1
IC50 (KDR; enzyme activity; inhibitor; ATP luminescence): 21200 nM

O=C1C(=Nc2ccc(Cl)cc2)c2ccccc2N1Cc1ccc([N+](=O)[O-])cc1
IC50 (PIK3CB; enzyme activity; inhibitor; ADP detection): 7.73 nM

CC(C)C[C@H](NC(=O)[C@@H](NC(=O)N[C@@H](Cc1ccccc1)C(=O)O)[C@@H]1CCN=C(N)N1)C(=O)N[C@H](C=O)Cc1ccccc1
IC50 (Cathepsin G (CTSG, Homo sapiens, UniProt P08311); enzyme activity; inhibitor): 4190 nM

CCc1ccc(N=C2C(=O)Nc3ccccc32)cc1
IC50 (PIK3CB; enzyme activity; inhibitor; ADP detection): 270 nM

CN(C)C(=O)c1cc2cnc(Nc3ccc(-c4cccc5c(=O)cc(N6CCOCC6)oc45)c(F)c3)nc2n1C1CCCC1
IC50 (PIK3CA; enzyme activity; inhibitor; radiometric): 182 nM

COc1ccc(Nc2nc(Nc3ccc4ncccc4c3)nc(N3CCOCC3)n2)cc1
IC50 (PIK3CA; enzyme activity; inhibitor; ADP detection): 1290 nM

O=C1C(=Nc2ccccc2I)c2ccccc2N1Cc1ccc(Br)cc1
IC50 (PIK3CA; enzyme activity; inhibitor; ADP detection): 298 nM

COc1ccc(-c2cc(=O)c3ccc(Nc4ncc5cc(C(=O)N(C)C)n(C6CCCC6)c5n4)cc3o2)cc1
IC50 (PIK3CA; enzyme activity; inhibitor; radiometric): > 10000 nM

Cc1ccc(CN2C(=O)C(=Nc3c(C(C)C)cccc3C(C)C)c3ccccc32)cc1
IC50 (PIK3CA; enzyme activity; inhibitor; ADP detection): 319 nM

Cc1c(N2CCOCC2)oc2c(-c3ccc(Nc4ncc5cc(C(=O)N(C)C)n(C6CCCC6)c5n4)cc3F)cccc2c1=O
IC50 (PIK3CA; enzyme activity; inhibitor; radiometric): > 10000 nM

O=[N+]([O-])c1cc(Br)c(O)c(C=NNc2ccccc2)c1
IC50 (KDR; enzyme activity; inhibitor; ATP luminescence): 5400 nM

CN(C)C(=O)c1cc2cnc(Nc3ccc(-c4ccc5c(=O)cc(N6CCNCC6)oc5c4)cc3)nc2n1C1CCCC1
IC50 (PIK3CA; enzyme activity; inhibitor; radiometric): > 10000 nM

O=C(CCc1ccc(Cl)cc1)N1C(=O)C(=Nc2ccc(Cl)cc2Br)c2ccccc21
IC50 (PIK3CB; enzyme activity; inhibitor; ADP detection): 810 nM

CC(=O)OC[C@H]1O[C@@H]([S-])[C@H](OC(C)=O)[C@@H](OC(C)=O)[C@@H]1OC(C)=O.CCP(CC)CC.[Au+]
IC50 (Thioredoxin reductase 1, cytoplasmic (TXNRD1, Homo sapiens, UniProt Q16881); enzyme activity; inhibitor; absorbance): 397 nM

CN(C)C(=O)c1cc2cnc(Nc3ccc(-c4ccc5c(=O)cc(N6CCOCC6)oc5c4)cc3)nc2n1C1CCCC1
IC50 (PIK3CA; enzyme activity; inhibitor; radiometric): 5780 nM

Cc1cccc(N=C2C(=O)Nc3ccccc32)c1
IC50 (PIK3CB; enzyme activity; inhibitor; ADP detection): 134 nM

CN(C)C(=O)c1cc2cnc(Nc3cncc(-c4cccc5c(=O)cc(N6CCOCC6)oc45)c3)nc2n1C1CCCC1
IC50 (PIK3CA; enzyme activity; inhibitor; radiometric): > 10000 nM

O=[N+]([O-])c1cc(I)c(O)c(C=NNc2ccc(Br)cc2)c1
IC50 (KDR; enzyme activity; inhibitor; ATP luminescence): 6520 nM

CN(C)C(=O)c1cc2cnc(Nc3ccc(-c4cccc5c(=O)cc(N6CCOCC6)oc45)cn3)nc2n1C1CCCC1
IC50 (PIK3CA; enzyme activity; inhibitor; radiometric): > 10000 nM

CC1=C(/C=C/C(C)=C/C=C/C(C)=C/C=C/C=C(C)/C=C/C=C(C)/C=C/C2=C(C)CCCC2(C)C)C(C)(C)CCC1
IC50 (KDR; enzyme activity; inhibitor; TR-FRET): > 40000 nM
